# Legend:
# Type in all cases: functional
# Rattus norvegicus [1] = assay: Effect on level of apolipoprotein (Apo) AI (relative to untreated control) in cholesterol fed-male rats at 40 mg/kg/day
# Outline: (§1)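 Six male Sprague–Dawley rats per group, fed a cholic acid/cholesterol-supplemented diet, received compound in the diet ad libitum for eight days. Serum Apo A–I was measured by SDS-PAGE or by rat competition ELISA and reported as % change versus untreated controls (p < 0.05). Gemfibrozil was the internal positive control in each study.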
# Rattus norvegicus [2] = assay: Effect on level of high density lipoprotein cholesterol (relative to untreated control) in cholesterol fed-male rats at 40 mg/kg/day
# Outline: (§2)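 Cholic acid/cholesterol-fed male Sprague–Dawley rats (n = 6 per group) were dosed via diet ad libitum for eight days. Lipoproteins were separated by ultracentrifugation and HDL cholesterol was quantified by an enzymatic colorimetric method. Values are % change relative to untreated controls, with significance at p < 0.05. Gemfibrozil was the internal positive control.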
# Rattus norvegicus [3] = assay: Effect on change in body weight gain (relative to untreated control) in cholesterol fed-male rats at 40 mg/kg/day
# Outline: (§3)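 Male Sprague–Dawley rats, six per group, on a cholic acid- and cholesterol-supplemented diet. Compounds were mixed into the diet and given ad libitum for eight days. Change in body weight gain is expressed as a percentage of untreated controls. Significance was set at p < 0.05 versus untreated controls.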
# Rattus norvegicus [4] = assay: Effect on level of total cholesterol (relative to untreated control) in cholesterol fed-male rats at 40 mg/kg/day
# Outline: (§4)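 Male Sprague–Dawley rats (groups of six) fed a cholic acid- and cholesterol-supplemented diet; compound mixed into the diet, given ad libitum for eight days. Lipoproteins were separated by ultracentrifugation, and cholesterol was measured by an enzymatic colorimetric method. Results are % change versus untreated controls, with significance at p < 0.05.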
# Rattus norvegicus [5] = assay: Effect on level of triglyceride in (relative to untreated control) in cholesterol fed-male rats at 40 mg/kg/day
# Outline: (§5)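 Serum triglycerides were measured in groups of six male Sprague–Dawley rats on a cholic acid/cholesterol-supplemented diet. Compound was dosed in the diet, ad libitum, for eight days. Results are % change relative to untreated controls, with significance at p < 0.05.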
# Rattus norvegicus [6] = assay: Effect on level of high density lipoprotein cholesterol (relative to untreated control) in cholesterol fed-male rats at 50 mg/kg/day; outline: as §2
# Rattus norvegicus [7] = assay: Effect on change in body weight gain (relative to untreated control) in cholesterol fed-male rats at 50 mg/kg/day; outline: as §3
# Rattus norvegicus [8] = assay: Effect on level of total cholesterol (relative to untreated control) in cholesterol fed-male rats at 50 mg/kg/day; outline: as §4
# Rattus norvegicus [9] = assay: Effect on level of apolipoprotein (Apo) AI (relative to untreated control) in cholesterol fed-male rats at 50 mg/kg/day; outline: as §1
# Rattus norvegicus [10] = assay: Effect on level of triglyceride in (relative to untreated control) in cholesterol fed-male rats at 50 mg/kg/day; outline: as §5
# Rattus norvegicus [11] = assay: Effect on level of high density lipoprotein cholesterol (relative to untreated control) in cholesterol fed-male rats at 75 mg/kg/day; outline: as §4
# Rattus norvegicus [12] = assay: Effect on level of total cholesterol (relative to untreated control) in cholesterol fed-male rats at 75 mg/kg/day; outline: as §4
# Rattus norvegicus [13] = assay: Effect on level of triglyceride in (relative to untreated control) in cholesterol fed-male rats at 75 mg/kg/day; outline: as §5
# Rattus norvegicus [14] = assay: Effect on level of apolipoprotein (Apo) AI (relative to untreated control) in cholesterol fed-male rats at 75 mg/kg/day; outline: as §1
# Rattus norvegicus [15] = assay: Effect on change in body weight gain (relative to untreated control) in cholesterol fed-male rats at 75 mg/kg/day; outline: as §3
# Rattus norvegicus [16] = assay: Effect on level of high density lipoprotein cholesterol (relative to untreated control) in cholesterol fed-male rats at 63 mg/kg/day; outline: as §4
# Rattus norvegicus [17] = assay: Effect on change in body weight gain (relative to untreated control) in cholesterol fed-male rats at 63 mg/kg/day; outline: as §3
# Rattus norvegicus [18] = assay: Effect on level of total cholesterol (relative to untreated control) in cholesterol fed-male rats at 63 mg/kg/day; outline: as §4
# Rattus norvegicus [19] = assay: Effect on level of triglyceride in (relative to untreated control) in cholesterol fed-male rats at 63 mg/kg/day; outline: as §5
# Rattus norvegicus [20] = assay: Effect on level of apolipoprotein (Apo) AI (relative to untreated control) in cholesterol fed-male rats at 63 mg/kg/day; outline: as §1
# Rattus norvegicus [21] = assay: Effect on level of high density lipoprotein cholesterol (relative to untreated control) in cholesterol fed-male rats at 66 mg/kg/day; outline: as §4
# Rattus norvegicus [22] = assay: Effect on level of total cholesterol (relative to untreated control) in cholesterol fed-male rats at 66 mg/kg/day; outline: as §4
# Rattus norvegicus [23] = assay: Effect on change in body weight gain (relative to untreated control) in cholesterol fed-male rats at 66 mg/kg/day; outline: as §3
# Rattus norvegicus [24] = assay: Effect on level of triglyceride in (relative to untreated control) in cholesterol fed-male rats at 66 mg/kg/day; outline: as §5
# Rattus norvegicus [25] = assay: Effect on level of apolipoprotein (Apo) AI (relative to untreated control) in cholesterol fed-male rats at 66 mg/kg/day; outline: as §1
# Rattus norvegicus [26] = assay: Effect on level of apolipoprotein (Apo) AI (relative to untreated control) in cholesterol fed-male rats at 36 mg/kg/day; outline: as §1
# Rattus norvegicus [27] = assay: Effect on level of high density lipoprotein cholesterol (relative to untreated control) in cholesterol fed-male rats at 36 mg/kg/day; outline: as §2
# Rattus norvegicus [28] = assay: Effect on change in body weight gain (relative to untreated control) in cholesterol fed-male rats at 36 mg/kg/day; outline: as §3
# Rattus norvegicus [29] = assay: Effect on level of total cholesterol (relative to untreated control) in cholesterol fed-male rats at 36 mg/kg/day; outline: as §4
# Rattus norvegicus [30] = assay: Effect on level of triglyceride in (relative to untreated control) in cholesterol fed-male rats at 36 mg/kg/day; outline: as §5
# Rattus norvegicus [31] = assay: Effect on level of high density lipoprotein cholesterol (relative to untreated control) in cholesterol fed-male rats at 55 mg/kg/day; outline: as §2
# Rattus norvegicus [32] = assay: Effect on change in body weight gain (relative to untreated control) in cholesterol fed-male rats at 55 mg/kg/day; outline: as §3
# Rattus norvegicus [33] = assay: Effect on level of total cholesterol (relative to untreated control) in cholesterol fed-male rats at 55 mg/kg/day; outline: as §4
# Rattus norvegicus [34] = assay: Effect on level of triglyceride in (relative to untreated control) in cholesterol fed-male rats at 55 mg/kg/day; outline: as §5
# Rattus norvegicus [35] = assay: Effect on level of apolipoprotein (Apo) AI (relative to untreated control) in cholesterol fed-male rats at 55 mg/kg/day; outline: as §1
# Rattus norvegicus [36] = assay: Effect on level of high density lipoprotein cholesterol (relative to untreated control) in cholesterol fed-male rats at 68 mg/kg/day; outline: as §4
# Rattus norvegicus [37] = assay: Effect on level of total cholesterol (relative to untreated control) in cholesterol fed-male rats at 68 mg/kg/day; outline: as §4
# Rattus norvegicus [38] = assay: Effect on change in body weight gain (relative to untreated control) in cholesterol fed-male rats at 68 mg/kg/day; outline: as §3
# Rattus norvegicus [39] = assay: Effect on level of triglyceride in (relative to untreated control) in cholesterol fed-male rats at 68 mg/kg/day; outline: as §5
# Rattus norvegicus [40] = assay: Effect on level of apolipoprotein (Apo) AI (relative to untreated control) in cholesterol fed-male rats at 68 mg/kg/day; outline: as §1
compound,measurement,setting,value
Cc1cccc(Cl)c1/N=C(\S)NCCO,Activity,Rattus norvegicus [1],-34%
same,Activity,Rattus norvegicus [2],23%
same,Activity,Rattus norvegicus [3],-155%
same,Activity,Rattus norvegicus [4],8%
same,Activity,Rattus norvegicus [5],-48%
Cc1ccc(C)c(OCCCC(C)(C)C(=O)O)c1 [GEMFIBROZIL],Activity,Rattus norvegicus [6],104%
same,Activity,Rattus norvegicus [7],2%
same,Activity,Rattus norvegicus [8],-23%
same,Activity,Rattus norvegicus [9],54%
same,Activity,Rattus norvegicus [10],-29%
Cc1ccc(Cl)cc1N/C(S)=N/[C@H](C)CO,Activity,Rattus norvegicus [11],13%
same,Activity,Rattus norvegicus [12],85%
same,Activity,Rattus norvegicus [13],-23%
same,Activity,Rattus norvegicus [14],6%
same,Activity,Rattus norvegicus [15],-4%
Cc1ccc(C)c(N/C(S)=N/CCO)c1,Activity,Rattus norvegicus [16],62%
same,Activity,Rattus norvegicus [17],-117%
same,Activity,Rattus norvegicus [18],32%
same,Activity,Rattus norvegicus [19],-32%
same,Activity,Rattus norvegicus [20],0%
OCC/N=C(\S)Nc1cccc(Cl)c1,Activity,Rattus norvegicus [21],79%
same,Activity,Rattus norvegicus [22],30%
same,Activity,Rattus norvegicus [23],-70%
same,Activity,Rattus norvegicus [24],-31%
same,Activity,Rattus norvegicus [25],43%
Cc1ccc(Cl)cc1/N=C(\S)NCCS,Activity,Rattus norvegicus [26],10%
same,Activity,Rattus norvegicus [27],25%
same,Activity,Rattus norvegicus [28],-20%
same,Activity,Rattus norvegicus [29],8%
same,Activity,Rattus norvegicus [30],-3%
Cc1ccc(Cl)cc1/N=C(\S)N(C)CCO,Activity,Rattus norvegicus [11],100%
same,Activity,Rattus norvegicus [12],29%
same,Activity,Rattus norvegicus [13],-47%
same,Activity,Rattus norvegicus [14],40%
same,Activity,Rattus norvegicus [15],-31%
Cc1ccc(Cl)cc1/N=C(\S)NCCO,Activity,Rattus norvegicus [31],75%
same,Activity,Rattus norvegicus [32],-104%
same,Activity,Rattus norvegicus [33],39%
same,Activity,Rattus norvegicus [34],-53%
same,Activity,Rattus norvegicus [35],48%
OCC/N=C(\S)Nc1cc(Cl)ccc1Cl,Activity,Rattus norvegicus [36],71%
same,Activity,Rattus norvegicus [37],21%
same,Activity,Rattus norvegicus [38],-66%
same,Activity,Rattus norvegicus [39],-13%
same,Activity,Rattus norvegicus [40],36%
OCC/N=C(\S)Nc1cccc(C(F)(F)F)c1,Activity,Rattus norvegicus [36],66%
same,Activity,Rattus norvegicus [37],44%
same,Activity,Rattus norvegicus [38],-76%
same,Activity,Rattus norvegicus [39],-15%
same,Activity,Rattus norvegicus [40],36%

# Reference: ChEMBL document CHEMBL1144306, “1-Hydroxyalkyl-3-phenylthioureas as novel HDL-elevating agents” (2005)
